Only some compounds are listed: those with a hit (about 3.7% of all), similar ones and a draw of the others.
KCNQ1 act = human KCNQ1 channel potentiation or activation; P51787; CHO-K1 KCNQ1, thallium flux FluxOR fluorescence; hits give high values; B-score at 10 µM; actives 0.35% (n = 310,000);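 active = fluorescence ratio B-score, a plate-corrected score, at least three library SD, with initial intensity B-score within 5 SD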
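Assay system: CHO-K1 cells stably expressing KCNQ1; Medium: assay buffer with matched DMSO; Also added: K+/Tl+ depolarizing stimulus; Dosing: single dose; Timing: dye 90 min, compound 20 min, room temperature; Measured by: kinetic FluxOR thallium fluorescence, 10-s 1-Hz baseline, 110-s post-stimulus read; Read-out: peak-minus-minimum fluorescence over initial fluorescence, negative-control normalized, B-scored.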
KCNQ1 block = inhibitors of human KCNQ1 potassium channel; P51787; CHO-K1 KCNQ1, FluxOR thallium flux fluorescence; hits give high values; B-score at 10 µM; actives 1.3% (n = 310,000); AID 2642;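 active = compounds whose thallium flux B-score, printed positive for inhibition, exceeds three library SD while starting fluorescence stays within three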;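 note: channel opened by potassium depolarization with thallium stimulus after 20 min compound exposure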
hERG rescue = shields human hERG channel from block by proarrhythmic agents; Q12809; activation (rescue from dofetilide block), less the hit threshold, % at 10 µM; actives 0.51% (n = 310,000); CHO-hERG, FluxOR thallium flux, dofetilide IC70 present;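 active = activation above the mean of controls blocked by dofetilide plus 5 SD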;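 note: thallium influx through hERG after potassium depolarization seen as dye fluorescence rise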
KCNK3 block = human KCNK3 channel inhibition, primary screen; O14649; actives 0.84% (n = 340,000); B-score at 10 µM; CHO-KCNK3 thallium flux, FluxOR fluorescence; hits give low values;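 active = B-score under library mean minus 4 SD, starting fluorescence ratio at most library mean plus 5 SD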;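 note: more negative B-score means stronger inhibition of thallium flux through KCNK3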
KCNK9 inh = inhibitors of human KCNK9 two-pore domain potassium channel | Q9NPC2 | HEK293 KCNK9, FluxOR thallium flux fluorescence; hits give low values | B-score at 10 µM | actives 1.2% (n = 310,000);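 active = ratio B-score over 3 SD below the library mean, with starting fluorescence within 5 SD of its mean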;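 note: negative B-score means less thallium flux so channel inhibition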
Target sequence (Q9NPC2 whole entry, looked up, the tested form may be a part): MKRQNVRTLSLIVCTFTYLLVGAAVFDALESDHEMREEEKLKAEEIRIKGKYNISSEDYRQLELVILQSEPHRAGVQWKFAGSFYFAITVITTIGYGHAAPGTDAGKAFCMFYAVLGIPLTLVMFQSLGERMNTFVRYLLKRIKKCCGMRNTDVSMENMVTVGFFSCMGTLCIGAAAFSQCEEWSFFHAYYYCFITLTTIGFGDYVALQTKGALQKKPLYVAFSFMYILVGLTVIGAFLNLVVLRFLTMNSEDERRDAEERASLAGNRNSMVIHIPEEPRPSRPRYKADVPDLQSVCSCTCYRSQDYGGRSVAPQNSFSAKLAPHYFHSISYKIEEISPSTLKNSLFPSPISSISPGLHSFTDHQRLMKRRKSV
Kir21 block = inhibitors of mouse Kir2.1 inward-rectifier potassium channel; B-score at 10 µM; AID 1672; P35561; actives 0.85% (n = 310,000); HEK293-Kir2.1, FluxOR thallium flux fluorescence; hits give low values;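 active = fluorescence ratio B-score at or below minus 3 SD of library scores, with starting-brightness B-score within 2 SD, cut at about -4.2 in these data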;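 note: channel flux triggered by added potassium and thallium sulfate stimulus; B-score of peak minus minimum fluorescence over baseline after thallium stimulus; more negative B-score means stronger Kir2.1 block with less thallium influx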
KCNQ1 block val = human KCNQ1 channel inhibition, validation assay. actives 93% (n = 1,600). shares compounds with KCNQ1 block. inhibition, % at 10 µM. KCNQ1 cell line, FluxOR thallium flux fluorescence;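 active = primary screen active, with duplicate mean exceeding buffer control mean plus 3 SD of buffer wells, cut at about 28% in these data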;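 note: 0% = buffer control ratio and 100% = XE991 inhibitor control ratio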
CHO KCNQ1 ctr = activity in parental CHO cells lacking KCNQ1; shares compounds with KCNQ1 block; parental CHO-K1, FluxOR thallium flux fluorescence ratio; hits give low values; zero means no signal rise above baseline; fluorescence ratio (Tl flux) at 10 µM; actives 21% (n = 1,600); AID 588366;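 active = mean of duplicate thallium-flux fluorescence ratios in parental host cells more than 5 SD below the buffer control mean, cut at about 0.38 in these data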;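 note: ratio is peak minus minimum fluorescence divided by baseline fluorescence; actives read low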
KCNQ1 ephys val = confirmation of human KCNQ1 potassium channel inhibitors by electrophysiology. shares compounds with KCNQ1 block. KCNQ1-CHO cells, automated patch clamp current. calls only at 10 µM. actives 20% (n = 490). AID 624120;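 active = KCNQ1 current drop exceeding 3 SD of negative control wells, seen in both duplicate runs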;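 note: steady state current during a 2 s step from -80 to +40 mV; negative values mean current inhibition and positive values mean potentiation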
KCNQ2 inh = KCNQ1 inhibitor that also blocks rat KCNQ2 channel; shares compounds with KCNQ1 block; KCNQ2 cells, FluxOR thallium flux fluorescence; inhibition, % at 10 µM; actives 71% (n = 1,600); AID 651746;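 active = mean percent inhibition of the KCNQ2 thallium signal more than 5 SD above the buffer-only control wells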;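 note: KCNQ2 expressed in CHO cells; 0% = buffer control wells and 100% = XE-991 inhibitor control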
KCNQ1-KCNE1 inh = selectivity of KCNQ1 inhibitors: inhibition of human KCNQ1/KCNE1 channel; shares compounds with KCNQ1 block; KCNQ1/KCNE1 cells, FluxOR thallium flux fluorescence; inhibition, % at 10 µM; actives 77% (n = 1,600); AID 652147;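 active = mean percent inhibition of duplicate wells above the buffer-only control mean plus 3 SD of those controls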;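 note: 0% = buffer only wells and 100% = XE-991 inhibitor control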
KCNK9 block conf = human KCNK9 inhibitor confirmation; AID 492992; inhibition, % at 10 µM; actives 43% (n = 4,900); HEK293 KCNK9 cells, FluxOR thallium flux fluorescence; shares compounds with KCNK9 inh;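 active = thallium signal inhibited by more than 5 SD of the compound-free buffer control wells, on both duplicate plates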;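 note: 0% = assay buffer control wells without compound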
Kir21 sel = selectivity of KCNK9 modulators against mouse Kir2.1 | shares compounds with KCNK9 inh | inhibition, % at 10 µM | actives 4% (n = 4,900) | Kir2.1 cells, FluxOR thallium flux fluorescence;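 active = thallium signal drop more than 5 SD beyond the mean of the no-compound control wells, seen in both duplicate plates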;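 note: signal is fluorescence rise after thallium addition divided by baseline fluorescence; plate controls were assay buffer only for no effect and full block by chlorpromazine control for full effect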
HEK293 Tl ctr = second counter-screen for KCNK9 modulators: effect in non-induced cells. shares compounds with KCNK9 inh. inhibition, % at 10 µM. non-induced KCNK9-HEK293, FluxOR thallium flux. actives 40% (n = 4,900);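 active = thallium signal drop beyond 5 SD of the untreated control mean, on both duplicate plates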;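 note: plate controls were buffer only IC0 wells for no effect and SID17386958 at its maximal inhibitory level for full effect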
KCNK3 inh conf = human KCNK3 channel inhibition, confirmation assay. shares compounds with KCNK3 block. CHO-KCNK3 thallium flux, FluxOR fluorescence; 0% buffer, 100% carvedilol maximal block. ratio percent of control, % at 10 µM. actives 99% (n = 2,400). AID 651638;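 active = ratio percent of control, averaged over triplicates, above buffer control mean plus 5 SD, cut at about 64% in these data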;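 note: ratio is the fluorescence rise from min to max over baseline after thallium stimulus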
KCNK3 uninduced = activity in cells without induced KCNK3 expression. non-induced KCNK3 parental cells, FluxOR thallium flux; hits give low values. thallium flux ratio (lower = more inhibition) at 10 µM. actives 40% (n = 2,400). shares compounds with KCNK3 block;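 active = thallium flux ratio, averaged over three wells, more than 5 SD below the buffer control mean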;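 note: host cells are CHO cells without KCNK3 induction; ratio is peak minus trough fluorescence over baseline then normalized to buffer controls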
Active calls of the source: *; i = inactive; / = no result shown; + = active, no number.

SMILES	KCNQ1 act	KCNQ1 block	hERG rescue	KCNK3 block	KCNK9 inh	Kir21 block	KCNQ1 block val	CHO KCNQ1 ctr	KCNQ2 inh	KCNQ1-KCNE1 inh	KCNK3 inh conf	KCNK3 uninduced	others
COc1ccc(N)c2c1C(=O)c1ccccc1C2=O	i	i	-12	i	i	2.2	/	/	/	/	/	/
CCc1ccc(CN(C)C(=O)c2cc(COc3cc(C)c(Cl)c(C)c3)on2)nc1	i	i	-10	i	i	-0.73	/	/	/	/	/	/	KCNK9 block conf=i;Kir21 sel=i;HEK293 Tl ctr=i
O=C(Nc1ccc(Oc2cccc3ccccc23)cc1)c1ccco1	i	11*	-12	i	-14*	1.4	160*	0.29*	i	+	/	/	KCNK9 block conf=54%*;Kir21 sel=i;HEK293 Tl ctr=31%*
CCN(CC)CCN(Cc1cc2cccc(C)c2[nH]c1=O)C(=S)Nc1ccccc1	i	i	-11	i	i	-0.52	/	/	/	/	/	/
O=C(COC(=O)CCC(=O)c1ccc(F)cc1)Nc1cccc(S(=O)(=O)N2CCCC2)c1	i	i	-12	i	i	1.5	/	/	/	/	/	/	KCNK9 block conf=i;Kir21 sel=i;HEK293 Tl ctr=i
Cc1cc(SCC(=O)c2ccc(O)c(O)c2)nc2ccccc12	i	9*	-17	-9.4*	i	-1	100*	0.47	i	116%*	120*	0.14*	KCNQ1 ephys val=i
Cc1ccc(N/C(N)=N/c2nc3c(c(=O)[nH]2)CCCC3)c(C)c1	i	i	1	i	i	-0.18	/	/	/	/	/	/
CCN(CC)c1ccc(/C=N/Nc2cccc(C)c2)c(O)c1	i	i	-7	i	i	-0.03	/	/	/	/	/	/	KCNK9 block conf=i;Kir21 sel=i;HEK293 Tl ctr=i
CN(CC(=O)NCc1ccc(F)cc1)CC(=O)Nc1ccc(Cl)c(C(F)(F)F)c1	i	8*	-17	-11*	i	0.28	104*	0.45	87%*	62%*	113*	i	KCNQ1 ephys val=+
COc1ccc(NC(=O)c2ccccc2OCc2ccc(F)cc2)c(OC)c1	i	8*	-11	-11*	-12*	0.58	76*	0.45	85%*	108%*	108*	i	KCNK9 block conf=72%*;Kir21 sel=i;HEK293 Tl ctr=32%*
c1ccc(-c2cc(-c3nc4ccccc4[nH]3)c3ccccc3n2)cc1	i	8*	-38	-10*	-7.6*	-0.14	149*	0.25*	122%*	+	143*	0.13*
